Converted amounts (≈) assume the structure as drawn. Where two headings read alike, the source gives them in different places. Where only a bound is given, the exact number is not on record here.

The subject of one series is Human HepG2 cells. The series is described as follows: cytotoxicity against a human cell line. The series is classed as cell-based. The note with it: read-out: HepG2 growth inhibition EC50; 95% CI in parentheses.
The target of another series is P. cynomolgi DHODH (Plasmodium cynomolgi, UniProt K6UE05). The note with it: read-out: P. cynomolgi DHODH IC50; cited from earlier work.
P. cynomolgi DHODH, sequence (K6UE05 1-385): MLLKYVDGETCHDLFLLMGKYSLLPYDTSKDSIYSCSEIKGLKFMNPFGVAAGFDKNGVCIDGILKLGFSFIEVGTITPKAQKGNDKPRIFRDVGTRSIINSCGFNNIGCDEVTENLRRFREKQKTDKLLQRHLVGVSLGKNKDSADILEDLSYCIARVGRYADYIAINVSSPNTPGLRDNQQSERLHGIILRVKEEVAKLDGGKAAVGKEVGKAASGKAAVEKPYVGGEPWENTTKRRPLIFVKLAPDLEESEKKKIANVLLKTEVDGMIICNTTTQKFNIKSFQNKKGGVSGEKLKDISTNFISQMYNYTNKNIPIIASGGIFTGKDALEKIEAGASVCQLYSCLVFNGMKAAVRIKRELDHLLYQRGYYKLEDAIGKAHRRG
In series [1] the test system is P. falciparum 3D7A parasites. The conditions noted are these: DSM265, cited from earlier work.
The next series concerns P. falciparum 3D7. The note with it: cited from earlier work.
For a further series, the system named is P. vivax field isolates. The series is described as follows: ex vivo 48 h schizont maturation assay. The series is classed as cell-based. The method, boiled down:
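Field isolates came from patients at malaria clinics in Timika, Papua, Indonesia, and were tested in a 48 h schizont maturation assay adapted from the WHO microtest at 2% hematocrit. P. falciparum was run in RPMI 1640 with 10% AB+ human serum. P. vivax was run in McCoy's 5A with 20% AB+ human serum.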

The next series concerns the target Rabbit DHODH (Oryctolagus cuniculus, UniProt G1SWF3). The note with it: read-out: Rabbit DHODH IC50; cited from earlier work.
For series [2] the following is noted: dogs; DSM265; cited from earlier work.
The conditions of series [3]: DSM265; cited from earlier work.
Series [4] is described as follows: kinetic solubility in pH 6.5 buffer. The series is classed as physicochemical. The note with it: aqueous buffer pH 6.5, pH 6.5.
Another series deals with Minipig DHODH (Sus scrofa, UniProt F1S3B0). The note with it: read-out: Minipig DHODH IC50; cited from earlier work.
Minipig DHODH, sequence (F1S3B0 1-395): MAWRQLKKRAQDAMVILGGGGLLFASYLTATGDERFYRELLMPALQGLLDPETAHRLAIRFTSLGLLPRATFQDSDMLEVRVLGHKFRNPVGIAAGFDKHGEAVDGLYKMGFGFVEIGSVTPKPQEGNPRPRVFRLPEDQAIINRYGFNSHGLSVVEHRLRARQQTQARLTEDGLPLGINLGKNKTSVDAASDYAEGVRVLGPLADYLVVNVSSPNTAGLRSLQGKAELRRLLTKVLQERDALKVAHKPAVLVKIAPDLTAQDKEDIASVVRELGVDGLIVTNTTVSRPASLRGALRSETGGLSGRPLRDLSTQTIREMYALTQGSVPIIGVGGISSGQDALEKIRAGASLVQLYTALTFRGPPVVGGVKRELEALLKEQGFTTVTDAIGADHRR
The conditions of series [5]: across species; DSM265; cited from earlier work.

Rabbit DHODH, sequence (G1SWF3 1-395): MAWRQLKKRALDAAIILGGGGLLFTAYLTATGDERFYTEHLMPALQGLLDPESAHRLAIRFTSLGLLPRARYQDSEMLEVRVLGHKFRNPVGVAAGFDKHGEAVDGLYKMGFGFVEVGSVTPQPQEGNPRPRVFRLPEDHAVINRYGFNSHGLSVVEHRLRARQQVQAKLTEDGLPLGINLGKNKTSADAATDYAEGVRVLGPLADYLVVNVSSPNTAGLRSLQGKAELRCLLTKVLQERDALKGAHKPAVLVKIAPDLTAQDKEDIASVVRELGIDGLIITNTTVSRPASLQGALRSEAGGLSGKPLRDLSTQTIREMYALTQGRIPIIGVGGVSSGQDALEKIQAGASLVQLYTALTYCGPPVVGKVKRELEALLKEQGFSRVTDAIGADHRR

Take `O=C(O)c1[nH]c(=O)[nH]c(=O)c1F` [5-fluoroorotate, reference compound]: in the series with Human HepG2 cells, the EC50 amounted to 770 nM.
With `Cc1cc(Nc2ccc(S(F)(F)(F)(F)F)cc2)n2nc(C(C)(F)F)nc2n1` [DSM265], the IC50 at P. cynomolgi DHODH was 12 nM; on Rabbit DHODH it was more than 100000 nM; at Minipig DHODH, approximately 100000 nM. For the same molecule, the concentration for a half-maximal effect (EC50) was 11 nM in [1] (read-out: EC50, 48 h growth assay (PRR), P. falciparum 3D7, 48 h); 1.9 nM in series [1] (read-out: unbound EC50, P. falciparum 3D7 48 h growth assay (PRR)); 4.3 nM in the series on P. falciparum 3D7 (read-out: Pf3D7 EC50, whole cell P. falciparum 3D7, albumax media, 72 h); 0.73 nM in the series with P. falciparum 3D7 (read-out: unbound EC50, P. falciparum 3D7 in vitro 72 h growth assay, DSM265). In addition, the “sensitivity of P. vivax versus P. falciparum field isolates” value with P. vivax field isolates worked out at 5 fold. In addition, in [2], the systemic plasma clearance was 1.2 mL/min/kg. The unbound intrinsic clearance in [2] is reported as 183 mL/min/kg. In addition, the predicted human half-life in [3] was 100 h. The kinetic solubility in series [4] turned out to be 12.5 µg/mL (≈ 30.1 µM). The oral bioavailability in series [5] is on record as 20-70%.

These data come from publication PMC5148661 (ACS infectious diseases, 2016).
